Experimental data: ChEMBL document CHEMBL4270599, “Synthesis of a 3'-C-ethynyl-β-d-ribofuranose purine nucleoside library: Discovery of C7-deazapurine analogs as potent antiproliferative nucleosides” (Eur J Med Chem, 2018)

Tests used:
CCRF-CEM = experiment: Antiproliferative activity against human CEM cells after 72 hrs by Coulter counter method; type: functional, cell-based
Summary of the method: (§1)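 Cell count assay in 96-well microtiter plates; (5–7.5) × 10⁴ tumor cells per well plus test compound. Cells proliferated at 37 °C in humidified CO₂-controlled atmosphere, 48 h for murine leukemia L1210, 72 h for human lymphocytic CEM and cervix carcinoma HeLa. Counted by Coulter counter; IC₅₀ is the concentration that inhibits proliferation by 50%.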

HeLa = experiment: Antiproliferative activity against human HeLa cells after 72 hrs by Coulter counter method; type: functional, cell-based; summary of the method: as §1
HOP-62 = experiment: Cytotoxicity against human HOP62 cells after 48 hrs by SRB assay; type: functional; conditions: HOP-62, 48 h; for GI50: read-out: GI50; for CC50: read-out: LC50 (the source's name); for TGI: read-out: TGI
COLO 205 = experiment: Cytotoxicity against human COLO205 cells after 48 hrs by SRB assay; type: functional; conditions: COLO 205, 48 h; for GI50: read-out: GI50; for CC50: read-out: LC50 (the source's name); for TGI: read-out: TGI
SF-295 = experiment: Cytotoxicity against human SF295 cells after 48 hrs by SRB assay; type: functional; conditions: SF-295, 48 h; for GI50: read-out: GI50; for CC50: read-out: LC50 (the source's name)
SNB-19 = experiment: Cytotoxicity against human SNB19 cells after 48 hrs by SRB assay; type: functional; conditions: SNB-19, 48 h; for GI50: read-out: GI50; for CC50: read-out: LC50 (the source's name); for TGI: read-out: TGI
M14 [1] = experiment: Cytotoxicity against human M14 cells after 48 hrs by SRB assay; type: functional; conditions: M14, 48 h; for GI50: read-out: GI50; for CC50: read-out: LC50 (the source's name); for TGI: read-out: TGI
MDA-MB-435 = experiment: Cytotoxicity against human MDA-MB-435 cells after 48 hrs by SRB assay; type: functional; conditions: MDA-MB-435, 48 h; for GI50: read-out: GI50; for TGI: read-out: TGI
SK-MEL-5 = experiment: Cytotoxicity against human SK-MEL-5 cells after 48 hrs by SRB assay; type: functional; conditions: SK-MEL-5, 48 h; for GI50: read-out: GI50; for CC50: read-out: LC50 (the source's name); for TGI: read-out: TGI
OVCAR-8 = experiment: Cytotoxicity against human OVCAR8 cells after 48 hrs by SRB assay; type: functional; conditions: OVCAR-8, 48 h; for GI50: read-out: GI50
SK-OV-3 [2] = experiment: Cytotoxicity against human SKOV3 cells after 48 hrs by SRB assay; type: functional; conditions: SK-OV-3, 48 h; for GI50: read-out: GI50; for CC50: read-out: LC50 (the source's name)
ACHN = experiment: Cytotoxicity against human ACHN cells after 48 hrs by SRB assay; type: functional; conditions: for CC50: read-out: pLC50 (the source's name) (converted)
T47D = experiment: Cytotoxicity against human T47D cells after 48 hrs by SRB assay; type: functional; conditions: for CC50: read-out: pLC50 (the source's name) (converted)
A549 = experiment: Growth inhibition of human A549/ATCC cells assessed as cell growth at 10^-8 M incubated for 48 hrs by sulforhodamine B assay relative to control; type: functional; conditions: A549, 48 h, read-out: Activity
NCI-H226 [3] = experiment: Growth inhibition of human NCI-H226 cells assessed as cell growth at 10^-8 M incubated for 48 hrs by sulforhodamine B assay relative to control; type: functional; conditions: NCI-H226, 48 h, read-out: Activity
U-251 = experiment: Growth inhibition of human U251 cells assessed as cell growth at 10^-8 M incubated for 48 hrs by sulforhodamine B assay relative to control; type: functional; conditions: U-251, 48 h, read-out: Activity
RPMI-8226 = experiment: Growth inhibition of human RPMI8226 cells assessed as cell growth at 10^-7 M incubated for 48 hrs by sulforhodamine B assay relative to control; type: functional; conditions: RPMI-8226, 48 h, read-out: Activity
NCI-H226 [4] = experiment: Growth inhibition of human NCI-H226 cells assessed as cell growth at 10^-7 M incubated for 48 hrs by sulforhodamine B assay relative to control; type: functional; conditions: NCI-H226, 48 h, read-out: Activity
HT-29 = experiment: Growth inhibition of human HT-29 cells assessed as cell growth at 10^-7 M incubated for 48 hrs by sulforhodamine B assay relative to control; type: functional; conditions: HT-29, 48 h, read-out: Activity
SF-539 [5] = experiment: Growth inhibition of human SF539 cells assessed as cell growth at 10^-7 M incubated for 48 hrs by sulforhodamine B assay relative to control; type: functional; conditions: SF-539, 48 h, read-out: Activity
M14 [6] = experiment: Growth inhibition of human M14 cells assessed as cell growth at 10^-7 M incubated for 48 hrs by sulforhodamine B assay relative to control; type: functional; conditions: M14, 48 h, read-out: Activity
OVCAR-3 = experiment: Growth inhibition of human OVCAR3 cells assessed as cell growth at 10^-7 M incubated for 48 hrs by sulforhodamine B assay relative to control; type: functional; conditions: OVCAR-3, 48 h, read-out: Activity
SF-268 = experiment: Growth inhibition of human SF268 cells assessed as cell growth at 10^-6 M incubated for 48 hrs by sulforhodamine B assay relative to control; type: functional; conditions: SF-268, 48 h, read-out: Activity
SF-539 [7] = experiment: Growth inhibition of human SF539 cells assessed as cell growth at 10^-6 M incubated for 48 hrs by sulforhodamine B assay relative to control; type: functional; conditions: SF-539, 48 h, read-out: Activity
PC-3 = experiment: Growth inhibition of human PC3 cells assessed as cell growth at 10^-6 M incubated for 48 hrs by sulforhodamine B assay relative to control; type: functional; conditions: PC-3, 48 h, read-out: Activity
MCF7 = experiment: Growth inhibition of human MCF7 cells assessed as cell growth at 10^-6 M incubated for 48 hrs by sulforhodamine B assay relative to control; type: functional; conditions: MCF7, 48 h, read-out: Activity
KM12 = experiment: Growth inhibition of human KM12 cells assessed as cell growth at 10^-5 M incubated for 48 hrs by sulforhodamine B assay relative to control; type: functional; conditions: KM12, 48 h, read-out: Activity
TK-10 = experiment: Growth inhibition of human TK10 cells assessed as cell growth at 10^-4 M incubated for 48 hrs by sulforhodamine B assay relative to control; type: functional; conditions: TK-10, 48 h, read-out: Activity
HOP-92 = experiment: Growth inhibition of human HOP92 cells assessed as cell growth at 10^-6 M incubated for 48 hrs by sulforhodamine B assay relative to control; type: functional; conditions: HOP-92, 48 h, read-out: Activity
SK-OV-3 [8] = experiment: Growth inhibition of human SKOV3 cells assessed as cell growth at 10^-4 M incubated for 48 hrs by sulforhodamine B assay relative to control; type: functional; conditions: SK-OV-3, 48 h, read-out: Activity
[9] = read-out: pLC50 (the source's name) (converted)
[10] = read-out: LC50 (the source's name)

C#C[C@@]1(O)[C@@H](CO)O[C@@H](n2cc(Br)c3c(N)ncnc32)[C@@H]1O
IC50 (CCRF-CEM): 30 nM
IC50 (HeLa): 93 nM
GI50 (HOP-62): 211 to 427 nM
CC50 (HOP-62): > 100000 nM
TGI (HOP-62): 4760 to 100000 nM
GI50 (COLO 205): 43.6 to 182 nM
CC50 (COLO 205): 8040 to 100000 nM
TGI (COLO 205): 235 to 903 nM
GI50 (SF-295): 189 to 466 nM
CC50 (SF-295): > 100000 nM
TGI (SF-295; read-out: TGI): 4120 to 13700 nM
GI50 (SNB-19): 17.4 to 211 nM
CC50 (SNB-19): > 100000 nM
TGI (SNB-19): 777 to 100000 nM
GI50 (M14 [1]): 145 to 353 nM
CC50 (M14 [1]): 75300 to 100000 nM
TGI (M14 [1]): 12900 to 14200 nM
GI50 (MDA-MB-435): 105 to 294 nM
TGI (MDA-MB-435): 5360 to 19700 nM
CC50 (MDA-MB-435; [9]): > 100000 nM
GI50 (SK-MEL-5): 47.8 to 239 nM
CC50 (SK-MEL-5): 6240 to 100000 nM
TGI (SK-MEL-5): 522 to 7180 nM
GI50 (OVCAR-8): 13.5 to 62.5 nM
CC50 (OVCAR-8; [10]): > 100000 nM
TGI (OVCAR-8; read-out: TGI): 1120 nM
TGI (OVCAR-8; read-out: pTGI (converted)): 1120 nM
GI50 (SK-OV-3 [2]): 44.1 to 153 nM
CC50 (SK-OV-3 [2]): > 100000 nM
TGI (SK-OV-3 [2]; read-out: TGI): 439 nM
TGI (SK-OV-3 [2]; read-out: pTGI (converted)): 437 nM
GI50 (ACHN): 234 nM
CC50 (ACHN): > 100000 nM
GI50 (T47D; read-out: GI50): 17.3 to 43.2 nM
TGI (T47D; read-out: TGI): 177 nM
CC50 (T47D): > 100000 nM
TGI (T47D; read-out: pTGI (converted)): 178 nM
growth at 0.01 µM (A549): 94 to 99%
growth at 0.01 µM (NCI-H226 [3]): 96 to 98%
growth at 0.01 µM (U-251): 57 to 87%
growth at 0.1 µM (RPMI-8226): 41 to 83%
growth at 0.1 µM (NCI-H226 [4]): 81 to 98%
growth at 0.1 µM (HT-29): 10 to 35%
growth at 0.1 µM (SF-539 [5]): 79 to 91%
growth at 0.1 µM (M14 [6]): 56 to 81%
growth at 0.1 µM (OVCAR-3): 62 to 72%
growth at 1 µM (SF-268): 34 to 36%
growth at 1 µM (SF-539 [7]): 3 to 19%
growth at 1 µM (PC-3): 8 to 12%
growth at 1 µM (MCF7): 3 to 5%
growth at 10 µM (KM12): 7 to 12%
growth at 100 µM (TK-10): 7%

C#C[C@@]1(O)[C@@H](CO)O[C@@H](n2cc(I)c3c(N)ncnc32)[C@@H]1O
IC50 (CCRF-CEM): 120 nM
IC50 (HeLa): 180 nM
GI50 (HOP-62): 367 to 1520 nM
CC50 (HOP-62): > 100000 nM
TGI (HOP-62): 6280 to 12000 nM
GI50 (COLO 205): 44.8 to 170 nM
CC50 (COLO 205): 4780 to 6740 nM
TGI (COLO 205): 393 to 1270 nM
GI50 (SF-295): 251 to 432 nM
CC50 (SF-295): > 100000 nM
TGI (SF-295; read-out: TGI): 3770 nM
TGI (SF-295; read-out: pTGI (converted)): 3800 nM
GI50 (SNB-19): 53.5 to 185 nM
CC50 (SNB-19): > 100000 nM
TGI (SNB-19): 25000 to 100000 nM
GI50 (M14 [1]): 393 to 611 nM
CC50 (M14 [1]): 55500 to 100000 nM
TGI (M14 [1]): 8470 to 10700 nM
GI50 (MDA-MB-435): 320 to 699 nM
CC50 (MDA-MB-435; [10]): > 100000 nM
TGI (MDA-MB-435): 11700 to 14000 nM
GI50 (SK-MEL-5): 179 to 243 nM
CC50 (SK-MEL-5): > 100000 nM
TGI (SK-MEL-5): 2090 to 5200 nM
GI50 (OVCAR-8): 42.3 to 49 nM
TGI (OVCAR-8; read-out: TGI): 1460 to 100000 nM
CC50 (OVCAR-8; [9]): > 100000 nM
GI50 (SK-OV-3 [2]): 19.4 to 60.4 nM
CC50 (SK-OV-3 [2]): > 100000 nM
TGI (SK-OV-3 [2]; read-out: TGI): 469 to 1130 nM
GI50 (ACHN): 316 nM
TGI (ACHN; read-out: TGI): > 100000 nM
CC50 (ACHN): > 100000 nM
TGI (ACHN; read-out: pTGI (converted)): > 100000 nM
TGI (T47D; read-out: TGI): 51 to 315 nM
GI50 (T47D; read-out: pGI50 (converted)): < 10 nM
CC50 (T47D): > 100000 nM
growth at 0.01 µM (A549): 90 to 92%
growth at 0.01 µM (NCI-H226 [3]): 84 to 97%
growth at 0.01 µM (U-251): 94 to 99%
growth at 0.1 µM (RPMI-8226): 71 to 90%
growth at 0.1 µM (NCI-H226 [4]): 75 to 95%
growth at 0.1 µM (HT-29): 14 to 34%
growth at 0.1 µM (SF-539 [5]): 75 to 82%
growth at 0.1 µM (M14 [6]): 67 to 75%
growth at 0.1 µM (OVCAR-3): 76 to 79%
growth at 1 µM (HOP-92): 10%
growth at 1 µM (SF-268): 49 to 55%
growth at 1 µM (SF-539 [7]): 23 to 35%
growth at 1 µM (PC-3): 13 to 14%
growth at 1 µM (MCF7): 1 to 6%
growth at 10 µM (KM12): 3 to 12%
growth at 100 µM (SK-OV-3 [8]): -9%
